Assay results from ChEMBL document CHEMBL3232815, “Synthesis and anticonvulsant activity of some new pyrazolo[3,4-b]pyrazines and related heterocycles” (2014).

Key:
Type in all cases: functional
Conditions in all cases: route intraperitoneal
[1] = tested on: Mus musculus; assay: Anticonvulsant activity in Swiss Webster mouse assessed as PTZ-induced clonic seizures at 10 mg/kg, ip pretreated 20 mins before PTZ challenge and measured 1 hr post PTZ challenge relative to control
Method in brief: (§1)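 Male adult Swiss–Webster mice, 22–30 g, 12 h light/dark cycle at 25 °C, food and water ad libitum. Compound 10 mg/kg ip (0.2% in corn oil), one group per compound (8 animals), 20 min before PTZ 75 mg/kg ip (1.5% in saline). Watched 1 h for seizure onset (min) and % animals convulsing; 24 h survival noted. Phenobarbital 30 mg/kg reference; p vs PTZ group.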

[2] = tested on: Mus musculus; assay: Anticonvulsant activity in Swiss Webster mouse assessed as PTZ-induced tonic seizures at 10 mg/kg, ip pretreated 20 mins before PTZ challenge and measured 1 hr post PTZ challenge relative to control; method in brief: as §1
[3] = tested on: Mus musculus; assay: Anticonvulsant activity in Swiss Webster mouse assessed as survivors level at 10 mg/kg, ip pretreated 20 mins before PTZ challenge and measured 24 hrs post PTZ challenge relative to control
Method in brief: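 Male adult Swiss–Webster mice (22–30 g), 8 per group. Compounds are given ip at 10 mg/kg (0.2% in corn oil) 20 min before PTZ 75 mg/kg ip (1.5% in saline), the minimal convulsive dose. Animals are watched for 1 h after PTZ. Survivors are counted at 24 h and expressed as % survivors against the PTZ-only control. Significance is tested at p<0.05 and p<0.01.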

[4] = tested on: Mus musculus; assay: Anticonvulsant activity in Swiss Webster mouse assessed as PTZ-induced clonic seizures at 30 mg/kg, ip pretreated 20 mins before PTZ challenge and measured 1 hr post PTZ challenge relative to control
Method in brief: (§2)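 Male adult Swiss–Webster mice (22–30 g), 8 per group, with a 12 h light/dark cycle at 25 °C. The reference drug phenobarbital sodium is given at 30 mg/kg ip 20 min before PTZ 75 mg/kg ip (1.5% solution in saline). Clonic and tonic seizure onset (min) and % animals convulsing are scored over 1 h. Survivors are counted at 24 h. Comparison is with the PTZ-only group.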

[5] = tested on: Mus musculus; assay: Anticonvulsant activity in Swiss Webster mouse assessed as PTZ-induced tonic seizures at 30 mg/kg, ip pretreated 20 mins before PTZ challenge and measured 1 hr post PTZ challenge relative to control; method in brief: as §2
[6] = tested on: Mus musculus; assay: Anticonvulsant activity in Swiss Webster mouse assessed as survivors level at 30 mg/kg, ip pretreated 20 mins before PTZ challenge and measured 24 hrs post PTZ challenge relative to control; method in brief: as §2

SMILES	Activity [1] [%]	Activity [2] [%]	survival at 10 mg/kg [3] [%]	Activity [4] [%]	Activity [5] [%]	survival at 30 mg/kg [6] [%]
Cc1nn(-c2ccccc2)c2nc(-c3ccccc3)c(C(=O)NN3C(=O)CSC34CCCC4)nc12	100	25	75	–	–	–
Cc1nn(-c2ccccc2)c2nc(-c3ccccc3)c(C(=O)NN3C(=O)CSC3c3ccccc3)nc12 (stereo not given)	75	12.5	87.5	–	–	–
Cc1nn(-c2ccccc2)c2nc(-c3ccccc3)c(-c3nn4cc(-c5ccc(Br)cc5)nc4s3)nc12	87.5	37.5	62.5	–	–	–
Cc1nn(-c2ccccc2)c2nc(-c3ccccc3)c(C(=O)NN3C(=O)CSC3(C)C)nc12	100	75	25	–	–	–
Cc1nn(-c2ccccc2)c2nc(-c3ccccc3)c(C(=O)NN3C(=O)CSC34CCCCC4)nc12	100	100	0	–	–	–
CCC1(c2ccccc2)C(=O)N=C([O-])NC1=O.[Na+] (stereo not given) [PHENOBARBITAL SODIUM]	–	–	–	0	0	100
COc1ccc(C2SCC(=O)N2NC(=O)c2nc3c(C)nn(-c4ccccc4)c3nc2-c2ccccc2)cc1OC (stereo not given)	87.5	0	100	–	–	–
Cc1nn(-c2ccccc2)c2nc(-c3ccccc3)c(-c3nn4cc(-c5ccccc5)nc4s3)nc12	87.5	12.5	87.5	–	–	–
Cc1nn(-c2ccccc2)c2nc(-c3ccccc3)c(C(=O)NN3C(=O)CSC3c3ccc([N+](=O)[O-])cc3)nc12 (stereo not given)	87.5	25	75	–	–	–
Cc1nn(-c2ccccc2)c2nc(-c3ccccc3)c(C(=O)NN3C(=O)CSC3c3ccc(Cl)cc3)nc12 (stereo not given)	75	25	75	–	–	–
